Results as given in ChEMBL document CHEMBL5038594, “Structural Fine-Tuning of Desmuramylpeptide NOD2 Agonists Defines Their In Vivo Adjuvant Activity” (J Med Chem, 2021).
Activity calls are given as the source filed them. No cut-off for these calls is given here.

Assays:
PBMC [1] = experiment: Immunostimulatory activity in human PBMC cells assessed as increase in LPS-induced TNF-alpha production at 2 uM incubated for 18 hrs by flow cytometry analysis; type: functional, cell-based
Summary of the method: (§1)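 Human PBMCs from healthy donors, 1 × 10^6 cells/mL in RPMI 1640 with 10% FBS, treated with 2 μM compound or 0.1% DMSO, without or with LPS 10 ng/mL, for 18 h at 37 °C. Supernatant cytokines quantified by cytometric bead array (human inflammatory panel) on a flow cytometer against recombinant standards. Four independent donors. Repeated-measures one-way ANOVA with Dunnett.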

PBMC [2] = experiment: Immunostimulatory activity in human PBMC cells assessed as increase in TNF-alpha production at 2 uM incubated for 18 hrs by flow cytometry analysis; type: functional, cell-based; summary of the method: as §1
Mus musculus [3] = experiment: Immuno-adjuvant activity in NIH/OlaHsd mouse assessed as increase in ovalbumin specific IgG production in sera at 0.30 micromol administered subcutaneously on day 1 and as booster dose on day 21 with ovalbumin loaded neutral liposomes and measured 1 week post booster dose by ELISA; type: functional, organism-based; conditions: dose 0.3 µmol, time 28.0 day
Summary of the method: (§2)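 Groups of 5 female NIH/OlaHsd mice, 2.0–2.5 months old, immunized with ovalbumin-loaded neutral liposomes (10 μg ovalbumin per dose) containing 0.30 μmol adjuvant per dose, plus one booster dose. Serum ovalbumin-specific IgG, IgG1 and IgG2a measured 1 week after the booster. Mean ± SEM of 5 mice.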

PBMC [4] = experiment: Immunostimulatory activity in human PBMC cells assessed as increase in LPS-induced IL-8 production at 2 uM incubated for 18 hrs by flow cytometry analysis; type: functional, cell-based; summary of the method: as §1
PBMC [5] = experiment: Immunostimulatory activity in human PBMC cells assessed as increase in LPS-induced IL-1beta production at 2 uM incubated for 18 hrs by flow cytometry analysis; type: functional, cell-based; summary of the method: as §1
PBMC [6] = experiment: Immunostimulatory activity in human PBMC cells assessed as increase in IL-6 production at 2 uM incubated for 18 hrs by flow cytometry analysis; type: functional, cell-based; summary of the method: as §1
BMDC [7] = experiment: Induction of mouse BMDC-mediated ovalbumin specific CD4+ T cell activation assessed as increase in IL-6 production at 10 uM incubated for 72 hrs by flow cytometric analysis; type: functional, cell-based
Summary of the method: (§3)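 BMDCs from C57BL/6 mouse tibia (7 days in GM-CSF 20 ng/mL, >90% CD11c+) pulsed 18 h with compound (1 or 10 μM) plus ovalbumin 50 μg/mL, then washed. They were cocultured 72 h with CFSE-labelled naive OT-II CD4+ T cells. CD25+/CFSE-low fraction of live Thy1.2+CD4+ cells read by flow cytometry; supernatant cytokines also measured. Duplicates of two independent experiments.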

BMDC [8] = experiment: Induction of mouse BMDC-mediated ovalbumin specific CD4+ T cell activation assessed as increase in IL-2 production at 10 uM incubated for 72 hrs by flow cytometric analysis; type: functional, cell-based; summary of the method: as §3
PBMC [9] = experiment: Immunostimulatory activity in human PBMC cells assessed as increase in IL-1beta production at 2 uM incubated for 18 hrs by flow cytometry analysis; type: functional, cell-based; summary of the method: as §1
PBMC [10] = experiment: Immunostimulatory activity in human PBMC cells assessed as increase in LPS-induced IL-6 production at 2 uM incubated for 18 hrs by flow cytometry analysis; type: functional, cell-based; summary of the method: as §1
BMDC [11] = experiment: Induction of mouse BMDC-mediated ovalbumin specific CD4+ T cell activation assessed as increase in IFN-gamma production at 10 uM incubated for 72 hrs by flow cytometric analysis; type: functional, cell-based; summary of the method: as §3
[12] = Cytotoxicity against HEK-Blue hNOD2 cells assessed as reduction in metabolic activity at 20 uM incubated for 18 hrs by MTS assay; type: toxicity, cell-based; conditions: human, hek-blue hnod2, 18 h
Summary of the method: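 HEK-Blue NOD2 cells, 40 000 per well, exposed to 20 μM compound or 0.1% DMSO for 18 h at 37 °C, 5% CO2. Metabolic activity measured by MTS (CellTiter 96 AQueous One) reagent. Duplicates, two independent biological replicates.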

BMDC [13] = experiment: Induction of mouse BMDC-mediated ovalbumin specific CD4+ T cell activation assessed as increase in CD25 expression at 10 uM incubated for 72 hrs by CFSE staining based flow cytometric analysis; type: functional; summary of the method: as §3
PBMC [14] = experiment: Immunostimulatory activity in human PBMC cells assessed as increase in IL-8 production at 2 uM incubated for 18 hrs by flow cytometry analysis; type: functional, cell-based; summary of the method: as §1
BMDC [15] = experiment: Induction of mouse BMDC-mediated ovalbumin specific CD4+ T cell activation assessed as increase in TNF-alpha production at 10 uM incubated for 72 hrs by flow cytometric analysis; type: functional, cell-based; summary of the method: as §3
BMDC [16] = experiment: Induction of mouse BMDC-mediated ovalbumin specific CD4+ T cell activation assessed as increase in CD25 expression at 1 uM incubated for 72 hrs by CFSE staining based flow cytometric analysis; type: functional; summary of the method: as §3
BMDC [17] = experiment: Induction of mouse BMDC-mediated ovalbumin specific CD4+ T cell activation assessed as increase in IL-17A production at 10 uM incubated for 72 hrs by flow cytometric analysis; type: functional, cell-based; summary of the method: as §3
[18] = target: T1, Nucleotide-binding oligomerization domain-containing protein 1 (Homo sapiens) (UniProt Q9Y239); experiment: Agonist activity at NOD1 in HEK-Blue hNOD2 cells assessed as increase in NFkappaB transactivation-mediated SEAP activity measured after 18 hrs by spectrophotometric method; type: cell-based; conditions: HEK-Blue hNOD1, in the assay text read “HEK-Blue hNOD1 cells” for “HEK-Blue hNOD2 cells”
T1 sequence (whole entry): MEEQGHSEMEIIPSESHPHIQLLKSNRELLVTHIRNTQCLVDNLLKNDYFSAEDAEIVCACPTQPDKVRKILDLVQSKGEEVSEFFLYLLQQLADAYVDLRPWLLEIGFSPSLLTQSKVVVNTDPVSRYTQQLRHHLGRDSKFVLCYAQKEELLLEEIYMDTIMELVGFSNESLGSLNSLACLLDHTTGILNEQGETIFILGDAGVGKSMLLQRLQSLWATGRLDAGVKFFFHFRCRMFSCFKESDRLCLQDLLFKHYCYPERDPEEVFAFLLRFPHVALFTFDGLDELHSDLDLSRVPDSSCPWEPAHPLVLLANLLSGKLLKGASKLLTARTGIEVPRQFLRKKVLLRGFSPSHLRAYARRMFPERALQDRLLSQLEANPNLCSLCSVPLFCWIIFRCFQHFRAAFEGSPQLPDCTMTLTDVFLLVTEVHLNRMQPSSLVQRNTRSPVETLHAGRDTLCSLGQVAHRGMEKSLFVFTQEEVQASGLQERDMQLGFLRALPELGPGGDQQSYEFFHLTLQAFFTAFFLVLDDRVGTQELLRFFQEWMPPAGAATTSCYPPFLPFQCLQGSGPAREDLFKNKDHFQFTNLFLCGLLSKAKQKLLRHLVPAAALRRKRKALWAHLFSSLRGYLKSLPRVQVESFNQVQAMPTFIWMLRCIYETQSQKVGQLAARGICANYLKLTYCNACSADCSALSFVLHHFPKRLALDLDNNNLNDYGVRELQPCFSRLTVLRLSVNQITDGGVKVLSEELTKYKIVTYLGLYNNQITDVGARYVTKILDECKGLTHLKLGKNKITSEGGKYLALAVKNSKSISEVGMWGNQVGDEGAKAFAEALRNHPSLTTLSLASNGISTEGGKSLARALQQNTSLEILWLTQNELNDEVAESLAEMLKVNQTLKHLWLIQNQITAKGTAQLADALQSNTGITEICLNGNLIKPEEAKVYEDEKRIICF
Summary of the method: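 Counter-screen in HEK-Blue NOD1 cells (HEK293 stably expressing human NOD1 plus an NF-κB-inducible SEAP reporter), seeded at 2.5 × 10^5 cells/mL in HEK-Blue detection medium. Compounds at 2 μM versus 0.1% DMSO vehicle, 18 h at 37 °C, 5% CO2. SEAP read as absorbance at 630 nm. Duplicates, at least two independent experiments.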

Mus musculus [19] = experiment: Immuno-adjuvant activity in NIH/OlaHsd mouse assessed as increase in ovalbumin specific […] associated IgG2a production in sera at 0.30 micromol administered subcutaneously on day 1 and as booster dose on day 21 with ovalbumin loaded neutral liposomes and measured 1 week post booster dose by ELISA; type: functional, organism-based; conditions: dose 0.3 µmol, time 28.0 day; summary of the method: as §2
Mus musculus [20] = experiment: Immuno-adjuvant activity in NIH/OlaHsd mouse assessed as increase in ovalbumin specific […] associated IgG1 production in sera at 0.30 micromol administered subcutaneously on day 1 and as booster dose on day 21 with ovalbumin loaded neutral liposomes and measured 1 week post booster dose by ELISA; type: functional, organism-based; conditions: dose 0.3 µmol, time 28.0 day; summary of the method: as §2
Mus musculus [21] = experiment: Immuno-adjuvant activity in NIH/OlaHsd mouse assessed as increase in ovalbumin specific […] associated IgG1 production in sera at 0.15 micromol administered subcutaneously on day 1 and as booster dose on day 21 and 28 with ovalbumin loaded liposomes by ELISA; type: functional, organism-based; conditions: dose 0.15 µmol, time 28.0 day
Summary of the method: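 Groups of 5 female NIH/OlaHsd mice, 2.0–2.5 months old, immunized with ovalbumin-loaded liposomes (10 μg ovalbumin per dose) containing 0.15 μmol adjuvant per dose. Liposomes were neutral (PC–cholesterol 7:5), anionic (PC–cholesterol–dicetylphosphate 7:5:1) or mannosylated (PC–cholesterol–mannose-PEG-PA 7:5:0.5). Serum ovalbumin-specific IgG, IgG1 and IgG2a measured 1 week after the second booster. Mean ± SEM.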

In the case of `COc1cc(/C=C/C(=O)NCC(=O)N[C@H](C(=O)N[C@H](CCC(=O)OC2CCCC2)C(=O)OC2CCCC2)C(C)C)ccc1O`, the Activity (PBMC [1]) is reported as “Active”, the Activity (PBMC [2]) is reported as “Active” and the Activity (Mus musculus [3]) is reported as “inactive”. For the same compound, the Activity (PBMC [4]) was “Active”, the Activity (PBMC [5]) was “Active” and the Activity (PBMC [6]) was “Active”. The Activity (BMDC [7]) was “Active”, the Activity (BMDC [8]) was “Active” and the Activity (PBMC [9]) was “Active”. For the same compound, the Activity (PBMC [10]) was “Active”, the Activity (BMDC [11]) was “Active” and the Activity [12] was “Non-Toxic”. The Activity (BMDC [13]) was “Active”, the Activity (PBMC [14]) was “Active” and the Activity (BMDC [15]) was “Active”. For the same compound, the Activity (BMDC [16]) was “Active”, the Activity (BMDC [17]) was “Active” and the Activity [18] was “inactive”. The Activity (Mus musculus [19]) was “inactive”.

For `CCCCCCCCCCCCCCCCCC(=O)Oc1ccc(/C=C/C(=O)NCC(=O)N[C@H](C(=O)N[C@H](CCC(=O)OCC)C(=O)OCC)[C@@H](C)O)cc1OC`, the Activity (PBMC [1]) was “Active”, the Activity (PBMC [2]) was “inactive” and the Activity (PBMC [4]) was “Active”. The Activity (PBMC [5]) was “Active”, the Activity (PBMC [6]) was “inactive” and the Activity (PBMC [9]) was “inactive”. For the same compound, the Activity (PBMC [10]) was “Active”, the Activity [12] was “Non-Toxic” and the Activity (PBMC [14]) was “inactive”. The Activity (Mus musculus [20]) was “inactive” and the Activity [18] was “inactive”.

For `CCCCCCCCCCCC(=O)Oc1ccc(/C=C/C(=O)NCC(=O)N[C@H](C(=O)N[C@H](CCC(=O)OCC)C(=O)OCC)C(C)C)cc1OC`, the Activity (PBMC [1]) was “Active”, the Activity (PBMC [2]) was “Active” and the Activity (PBMC [4]) was “Active”. The Activity (PBMC [5]) was “Active”, the Activity (PBMC [6]) was “Active” and the Activity (PBMC [9]) was “Active”. For the same compound, the Activity (PBMC [10]) was “Active”, the Activity [12] was “Non-Toxic” and the Activity (PBMC [14]) was “Active”. For the same compound, the Activity [18] was “inactive” and the Activity (Mus musculus [19]) was “inactive”.

With `CC(=O)N[C@H]1C(O)O[C@H](CO)[C@@H](O)[C@@H]1O[C@H](C)C(=O)N[C@@H](C)C(=O)N[C@H](CCC(=O)O)C(N)=O` (stereo partly specified) [MURAMYL DIPEPTIDE] the Activity (PBMC [1]) was “Active”, the Activity (PBMC [2]) was “Active” and the Activity (PBMC [4]) was “Active”. The Activity (PBMC [5]) was “Active”, the Activity (PBMC [6]) was “Active” and the Activity (Mus musculus [21]) was “Active”. For the same compound, the Activity (PBMC [9]) was “Active”, the Activity (PBMC [10]) was “Active” and the Activity [12] was “Non-Toxic”. The Activity (PBMC [14]) was “Active” and the Activity [18] was “inactive”.

In the case of `CCOC(=O)CC[C@@H](NC(=O)[C@@H](NC(=O)CNC(=O)/C=C/c1ccc(O)c(OC)c1)C(C)C)C(=O)OCC`, the Activity (Mus musculus [3]) is reported as “Active”, the Activity [12] is reported as “Non-Toxic” and the Activity (Mus musculus [20]) is reported as “Active”. The Activity [18] was “inactive”.
